# Entries after “also recorded” stand apart in the source; their conditions may differ.
# Columns and labels:
# [1] = target: T1, Y1 receptor (Rattus norvegicus, UniProt P21555); experiment: Y1 receptor internalization; type: cell-based; conditions: for Y1 receptor internalization / NPY release by chemical stimulus, summary: spinal cord slices
# T1 sequence (P21555 1-382): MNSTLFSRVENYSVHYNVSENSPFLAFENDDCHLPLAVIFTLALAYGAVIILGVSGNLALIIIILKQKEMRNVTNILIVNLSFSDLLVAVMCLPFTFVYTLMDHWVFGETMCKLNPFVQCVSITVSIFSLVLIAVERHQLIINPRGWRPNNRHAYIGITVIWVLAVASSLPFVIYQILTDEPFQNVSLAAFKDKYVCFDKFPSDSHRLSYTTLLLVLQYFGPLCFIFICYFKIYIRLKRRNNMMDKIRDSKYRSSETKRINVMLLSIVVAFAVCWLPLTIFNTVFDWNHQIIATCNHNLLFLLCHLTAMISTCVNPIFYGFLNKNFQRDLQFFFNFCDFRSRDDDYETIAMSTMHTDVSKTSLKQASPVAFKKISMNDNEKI
# [2] = system: substance P release in the dorsal horn; conditions: ref Chen et al., cited from earlier work
# [3] = target: T1, Y1 receptor; type: cell-based; conditions: with 100 nM NPY; each inhibitor 10 μM; 35 °C, 10 min
# [4] = target: T1, Y1 receptor; experiment: Y1 receptor internalization induced by capsaicin stimulation of the dorsal root; type: cell-based
# Method in brief: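 Rat lumbar (L2-L4) slices, 400 μm, keeping one >8 mm dorsal root; recovered 1 h at 35 °C in aCSF (5 mM KCl). Root sealed with grease into side compartment of aCSF + 1 μM capsaicin, 10 min, while slice superfused at 35 °C; 10 min further superfusion, immersion-fixed, 25 μm cryosections, Y1 antiserum 1:500, confocal. Ipsilateral vs contralateral; repeated-measures 2-way ANOVA, Holm-Sidak.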
# [5] = system: opioid release in spinal cord slices; conditions: cited from earlier work
# [6] = system: inhibitory interneurons in the dorsal horn; conditions: four classes of inhibitory interneurons; ref Polgar et al. (2013); cited from earlier work
# [7] = system: MOR; conditions: ref Song and Marvizon, 2003a; cited from earlier work
# [8] = system: NK1R; conditions: compared with endogenous opioids; ref Marvizon et al., 2003b; cited from earlier work
# [9] = target: T1, Y1 receptor; type: cell-based
molecule,measurement,setting,value
"O=C(Nc1ncnc2c1ncn2[C@@H]1O[C@@H]2COP(=O)(O)OC2C1O)c1ccccc1 (stereo in doubt) [6-Bnz-cAMP, 6-benzoyl-3′,5′-cyclic monophosphate]",Y1 receptor internalization by protein kinase A activator,"[1]; 10 nM, 60 min, 35 °C",induced a substantial amount of Y1 receptor internalization
same,"Y1 receptor internalization / NPY release by chemical stimulus, summary",[1],induced Y1 receptor internalization
"Nc1ncnc2c1nc(Br)n2[C@@H]1O[C@@H]2COP(=O)(O)O[C@H]2[C@H]1O [8-Br-cAMP, 8-bromoadenosine-3′,5′-cyclic monophosphate]",substance P release by cell-permeable cAMP analogs,"[2]; dorsal horn, 2018",induce substance P release
"CC(N)C(=O)N1CCCC1C#N (stereo not drawn) [Ala-Pyrr-CN, alanine-pyrrolidine-nitrile]",effect on NPY-induced Y1 receptor internalization,[3],did not significantly increase NPY-induced Y1 receptor internalization
"CC1(C)C(=O)N=C2C1=C(O)C(=O)c1ccccc12 [BVT948, 4-hydroxy-3,3-dimethyl-2H-benz[g]indole-2,5(3H)-dione]",substance P release by BVT948,"[2]; 2014b, Chen et al., 2010",increases substance P release
same,Y1 receptor internalization after BVT948 preincubation and NMDA+D-Ser,"[1]; 10 μM BVT948 60 min, then 10 μM NMDA + D-serine 2 min, 8 min aCSF",also released NPY
N#Cc1cc2[nH]c(=O)c(=O)[nH]c2cc1[N+](=O)[O-] [CNQX],effect on dorsal root capsaicin-induced Y1 internalization,"[4]; slice superfused with 10 μM CNQX 10 min, 1 μM capsaicin on dorsal root",blocked; also recorded: eliminated the effect of capsaicin
same,effect on capsaicin-induced Y1R internalization,"[1]; 10 μM CNQX with 1 μM capsaicin, 10 min, whole slice",decreased the Y1R internalization induced by capsaicin to near control levels
[Cl-].[K+] [KCl],opioid release by KCl,"[5]; 30 mM KCl, 2 min, spinal cord slices, ref Chen et al., 2008",induced abundant opioid release
same,"neurons with Y1 receptor internalization, KCl","[1]; 30 mM KCl 2 min, then 8 min aCSF, 35 °C",> 80%
same,"Y1 receptor internalization / NPY release by chemical stimulus, summary",[1],induced Y1 receptor internalization
COc1cc(CNC(=O)CCCC/C=C/C(C)C)ccc1O [capsaicin],pERK induction,[6],induced pERK only in the galanin and NPY neurons
same,Y1 receptor internalization by dorsal root capsaicin,"[4]; 1 μM capsaicin on dorsal root (side chamber), 10 min","induced NPY release; also recorded: evoked substantial Y1 receptor internalization, which was significantly higher than in control slices"
same,opioid release by capsaicin,"[5]; dorsal horn, ref Song and Marvizon, 2003b",not opioid release
same,"neurons with Y1 receptor internalization, capsaicin","[1]; 1 μM capsaicin, 10 min, whole slice, 35 °C",approximately 50%
same,"Y1 receptor internalization / NPY release by chemical stimulus, summary",[1],induced Y1 receptor internalization
Ile-Pro-Ile,effect on NPY-induced Y1 receptor internalization,[3],did not significantly increase NPY-induced Y1 receptor internalization
Leu-enkephalin,reduction by peptidases of potency to induce MOR internalization,[7],two orders of magnitude
formalin,pERK induction,[6],induced pERK only in the galanin and NPY neurons
substance P,cleavage by peptidases,[8],much less readily
ω-conotoxin MVIIC,"effect on electrically evoked Y1 receptor internalization, ipsilateral",[9],decreased
